# Assay results taken from ChEMBL document CHEMBL1123082, “Hashish: synthesis and central nervous system activity of some novel analogues of cannabidiol and oxepin derivatives of delta 9-tetrahydrocannabinol” (1985).
# The source made the active and inactive calls.
# How the values were obtained:
# [1] = tested on: Mus musculus; assay: The difference between the preinjection and post injection temperatures in vehicle treated mice was evaluated at a dose 100 mg/kg; format: functional
# Summary of the method: (§1)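 Male ICR mice (22–30 g). Rectal temperature taken by thermistor probe inserted 25 mm just before iv vehicle or drug (0.1 mL/10 g). Mice spent 10 min in activity chambers, then temperature was taken immediately and every 10 min up to 60 min. Value is the change from pre-injection to 60 min post-injection, mean ± SEM, N = 6. Ambient temperature was 21–24 °C.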
# [2] = tested on: Mus musculus; assay: Compound was evaluated spontaneous activity in vehicle treated mice at a dose 3 mg/kg.; format: functional
# Summary of the method: (§2)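 Male ICR mice (22–30 g), housed 24 h in the lab before testing. Vehicle or drug given iv (0.1 mL/10 g), then each mouse placed alone in a photocell activity chamber. Beam interruptions counted for 10 min and expressed as percent of vehicle-treated controls. ED50 with 95% confidence limits by Litchfield–Wilcoxon. At least six mice per dose.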
# [3] = tested on: Mus musculus; assay: Compound was evaluated spontaneous activity in vehicle treated mice at a dose 1 mg/kg.; format: functional; summary of the method: as §2
# [4] = tested on: Mus musculus; assay: The difference between the preinjection and post injection temperatures in vehicle treated mice was evaluated at a dose 10 mg/kg; format: functional; summary of the method: as §1
# [5] = tested on: Mus musculus; assay: The difference between the preinjection and post injection temperatures in vehicle treated mice was evaluated at a dose 30 mg/kg; format: functional; summary of the method: as §1
# [6] = tested on: Mus musculus; assay: Compound was evaluated spontaneous activity in vehicle treated mice at a dose 100 mg/kg.; format: functional; summary of the method: as §2
# [7] = tested on: Mus musculus; assay: The difference between the preinjection and post injection temperatures in vehicle treated mice was evaluated at a dose 1 mg/kg; format: functional; summary of the method: as §1
# [8] = tested on: Canis familiaris; assay: Compound was evaluated for overt behavoiur in dogs by behavioral rating score in dog static-ataxia test at a dose 0.5 mg/kg; format: functional, Canis lupus familiaris
# Summary of the method: (§3)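 Mongrel dogs of either sex (8–12 kg) scored for spontaneous activity, gait, tail tuck, etc. before dosing. Cannabinoid or vehicle then given iv (1 mL/5 kg). Behaviour rated every 5 min on the Walton static-ataxia scale as modified. Sessions of five dogs: vehicle, 0.2 mg/kg Δ9-THC positive control, or one of three other cannabinoid treatments. Score given with number of dogs.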
# [9] = tested on: Mus musculus; assay: Compound was evaluated spontaneous activity in vehicle treated mice at a dose 30 mg/kg.; format: functional; summary of the method: as §2
# [10] = tested on: Mus musculus; assay: Compound was evaluated spontaneous activity in vehicle treated mice at a dose 10 mg/kg.; format: functional; summary of the method: as §2
# [11] = tested on: Mus musculus; assay: The difference between the preinjection and post injection temperatures in vehicle treated mice was evaluated at a dose 3 mg/kg; format: functional; summary of the method: as §1
# [12] = tested on: Mus musculus; assay: Compound was evaluated for the maximum possible effect in tail-flick test in mice at dose 2.5 mg/kg; format: functional
# Summary of the method: (§4)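 Male ICR mice (22–30 g). Control tail-flick latency to a heat source measured in each mouse. Vehicle or drug then given iv into the tail vein and latency retested 5 min later, with a 10 s cutoff. %MPE = (test − control)/(cutoff − control) × 100. At least six mice per dose.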
# [13] = tested on: Mus musculus; assay: The difference between the preinjection and postinjection (60 min) temperatures in mice was evaluated at a dose 7.5 mg/kg; format: functional
# [14] = tested on: Mus musculus; assay: Compound was evaluated for the maximum possible effect in tail-flick test in mice at dose 1 mg/kg; format: functional; summary of the method: as §4
# [15] = tested on: Mus musculus; assay: Compound was evaluated for the maximum possible effect in tail-flick test in mice at dose 0.3 mg/kg; format: functional; summary of the method: as §4
# [16] = tested on: Mus musculus; assay: The difference between the preinjection and postinjection (60 min) temperatures in mice was evaluated at a dose 2.5 mg/kg; format: functional
# [17] = tested on: Mus musculus; assay: The difference between the preinjection and postinjection (60 min) temperatures in mice was evaluated at a dose 5 mg/kg; format: functional; summary of the method: as §1
# [18] = tested on: Mus musculus; assay: The difference between the preinjection and postinjection (60 min) temperatures in mice was evaluated at a dose 30 mg/kg; format: functional; summary of the method: as §1
# [19] = tested on: Mus musculus; assay: Compound was evaluated for the percent antagonism by tail-flick test in mice in mice at dose 10 mg/kg; format: functional
# Summary of the method: (§5)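 Male ICR mice (22–30 g). Vehicle or drug given iv 10 min before an iv injection of Δ9-THC (1 mg/kg) or vehicle into the opposite tail vein. Tail-flick measured 5 min after the second injection, with a 10 s cutoff. % antagonism = [1 − (%MPE drug-pretreated / %MPE vehicle-pretreated)] × 100. At least six mice per dose.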
# [20] = tested on: Mus musculus; assay: The difference between the preinjection and postinjection (60 min) temperatures in mice was evaluated at a dose 35 mg/kg; format: functional; summary of the method: as §1
# [21] = tested on: Mus musculus; assay: Spontaneous activity in mice at a dose 10 mg/kg; format: functional; summary of the method: as §2
# [22] = tested on: Mus musculus; assay: The difference between the preinjection and postinjection (60 min) temperatures in mice was evaluated at a dose 25 mg/kg; format: functional; summary of the method: as §1
# [23] = tested on: Mus musculus; assay: Compound was evaluated for the maximum possible effect by tail-flick test in mice at dose 25 mg/kg; format: functional; summary of the method: as §4
# [24] = tested on: Mus musculus; assay: Compound was evaluated for the percent antagonism by tail-flick test in mice in mice at dose 25 mg/kg; format: functional; summary of the method: as §5
# [25] = tested on: Mus musculus; assay: The difference between the preinjection and postinjection (60 min) temperatures in mice was evaluated at a dose 100 mg/kg; format: functional; summary of the method: as §1
# [26] = tested on: Mus musculus; assay: The difference between the preinjection and postinjection (60 min) temperatures in mice was evaluated at a dose 50 mg/kg; format: functional; summary of the method: as §1
# [27] = tested on: Mus musculus; assay: The difference between the preinjection and postinjection (60 min) temperatures in mice was evaluated at a dose 40 mg/kg; format: functional; summary of the method: as §1
# [28] = tested on: Mus musculus; assay: Compound was evaluated for the maximum possible effect in tail-flick test in mice at dose 40 mg/kg; format: functional; summary of the method: as §4
# [29] = tested on: Mus musculus; assay: Compound was evaluated for the percent antagonism in tail-flick test in mice at dose 40 mg/kg; format: functional; summary of the method: as §5
# [30] = tested on: Mus musculus; assay: The difference between the preinjection and postinjection (60 min) temperatures in mice was evaluated at a dose 75 mg/kg; format: functional
# Summary of the method: (§6)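 Male ICR mice (22–30 g), housed 24 h before testing; rectal temperature by thermistor probe inserted 25 mm, taken just before dosing. Drug or vehicle given iv (0.1 mL/10 g); mice held 10 min in photocell chambers, then temperature read at 10-min intervals to 60 min. Value is pre- minus 60-min post-injection difference, mean ± SEM, N = 6.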
# [31] = tested on: Mus musculus; assay: The difference between the preinjection and post injection temperatures in vehicle treated mice was evaluated at a dose 2 mg/kg; format: functional; summary of the method: as §1
# [32] = tested on: Mus musculus; assay: Spontaneous activity in vehicle treated mice at a dose 30 mg/kg.; format: functional; summary of the method: as §2
# [33] = tested on: Mus musculus; assay: Spontaneous activity in vehicle treated mice at a dose 100 mg/kg.; format: functional; summary of the method: as §2
# [34] = tested on: Canis familiaris; assay: Compound was evaluated for overt behavoiur in dogs by behavioral rating score in dog static-ataxia test at a dose 2 mg/kg; format: functional, Canis lupus familiaris; summary of the method: as §3
# [35] = tested on: Canis familiaris; assay: Compound was evaluated for overt behavoiur in dogs by behavioral rating score in dog static-ataxia test at a dose 5 mg/kg; format: functional, Canis lupus familiaris; summary of the method: as §3
# [36] = tested on: Mus musculus; assay: Spontaneous activity in mice at a dose 10 mg/kg; Not active up to a lethal dose of 60 mg/kg; format: functional, organism-based; summary of the method: as §2
# [37] = tested on: Mus musculus; assay: The difference between the preinjection and postinjection (60 min) temperatures in mice was evaluated at a dose 10 mg/kg; format: functional; summary of the method: as §1
# [38] = tested on: Mus musculus; assay: Compound was evaluated for the maximum possible effect by tail-flick test in mice at dose 20 mg/kg; format: functional; summary of the method: as §4
# [39] = tested on: Mus musculus; assay: Compound was evaluated for the percent antagonism by tail-flick test in mice in mice at dose 20 mg/kg; format: functional; summary of the method: as §5
# [40] = tested on: Mus musculus; assay: Compound was evaluated for the percent antagonism by tail-flick test in mice at dose 10 mg/kg; format: functional; summary of the method: as §5
# [41] = tested on: Mus musculus; assay: Compound was evaluated for the percent antagonism by tail-flick test in mice in mice at dose 1.0 mg/kg; format: functional; summary of the method: as §5
# [42] = tested on: Mus musculus; assay: Compound was evaluated for the percent antagonism by tail-flick test in mice in mice at dose 2.5 mg/kg; format: functional; summary of the method: as §5
# [43] = tested on: Mus musculus; assay: Compound was evaluated for the maximum possible effect by tail-flick test in mice at dose 5.0 mg/kg; format: functional; summary of the method: as §4
# [44] = tested on: Mus musculus; assay: The difference between the preinjection and postinjection (60 min) temperatures in mice was evaluated at a dose 1.0 mg/kg; format: functional; summary of the method: as §1
# [45] = tested on: Mus musculus; assay: The difference between the preinjection and postinjection (60 min) temperatures in mice was evaluated at a dose 5.0 mg/kg; format: functional; summary of the method: as §1
# [46] = tested on: Mus musculus; assay: Compound was evaluated for the percent antagonism by tail-flick test in mice in mice at dose 5.0 mg/kg; format: functional; summary of the method: as §5
# [47] = tested on: Mus musculus; assay: Compound was evaluated for the maximum possible effect in tail-flick test in mice at dose 20 mg/kg; format: functional; summary of the method: as §4
# [48] = tested on: Mus musculus; assay: Compound was evaluated for the percent antagonism in tail-flick test in mice at a dose 20 mg/kg; format: functional; summary of the method: as §5
# [49] = tested on: Mus musculus; assay: The difference between the preinjection and postinjection (60 min) temperatures in mice was evaluated at a dose 60 mg/kg; format: functional; summary of the method: as §6
# [50] = tested on: Mus musculus; assay: Compound was evaluated for the percent antagonism in tail-flick test in mice in mice at dose 10 mg/kg; format: functional; summary of the method: as §5
smiles,measurement,setting,value
C=C1COc2cc(C(C)C(C)CCCCC)cc(O)c2C2C=C(C)CC[C@@H]12 (stereo partly drawn),Hypothermic effect,[1],7.8
same,Spontaneous activity,[2],50
same,Spontaneous activity,[3],10
same,Hypothermic effect,[4],4.9
same,Hypothermic effect,[5],5.7
same,Spontaneous activity,[6],82
same,Hypothermic effect,[7],0.4
same,Overt behavoiur,[8],0
same,Spontaneous activity,[9],58
same,Spontaneous activity,[10],71
same,Hypothermic effect,[11],0.6
CCCCCc1cc(O)c2c(c1)OC(C)(C)[C@@H]1CCC(C)=C[C@@H]21 [DRONABINOL],MPE,[12],61%
same,Hypothermic effect,[13],3.8
same,MPE,[14],53%
same,MPE,[15],27%
same,Hypothermic effect,[16],2.6
same,Hypothermic effect,[17],3.6
C=C(CNC(=O)CCCN)[C@@H]1CCC(C)=CC1c1c(O)cc(CCCCC)cc1O (stereo partly drawn),Hypothermic effect,[18],2
same,Antagonism,[19],14%
same,Hypothermic effect,[20],2.1
same,ED50,[21],30 mg/kg
same,Hypothermic effect,[22],1.3
same,MPE,[23],7%
same,Antagonism,[24],43%
C=C(C)[C@@H]1CCC(C)=C[C@H]1c1c(O)cc(CCCCC)cc1O [CANNABIDIOL],Hypothermic effect,[25],2.5
same,Hypothermic effect,[26],0.4
same,Hypothermic effect,[27],0.5
same,MPE,[28],5%
same,Antagonism,[29],0%
same,Hypothermic effect,[30],2.1
C=C1COc2cc(CCCCC)cc(O)c2C2C=C(C)CC[C@@H]12 (stereo partly drawn),Hypothermic effect,[31],0.4
same,Hypothermic effect,[1],0
same,Spontaneous activity,[32],0
same,Hypothermic effect,[5],0.1
same,Spontaneous activity,[33],41
same,Overt behavoiur,[34],0
same,Overt behavoiur,[35],0
C=C(CN(C(C)C)C(C)C)[C@@H]1CCC(C)=CC1c1c(OC(C)=O)cc(CCCCC)cc1OC(C)=O (stereo partly drawn),Hypothermic effect,[18],0.9
same,ED50,[36],inactive
same,Hypothermic effect,[37],1
same,MPE,[38],0%
same,Antagonism,[39],58%
same,Antagonism,[40],0%
C=C(CNCC)[C@@H]1CCC(C)=CC1c1c(O)cc(CCCCC)cc1O (stereo partly drawn),Antagonism,[41],33%
same,Antagonism,[42],66%
same,Hypothermic effect,[16],1.4
same,MPE,[43],7%
same,Hypothermic effect,[44],1
same,Hypothermic effect,[45],1
same,Antagonism,[46],67%
C=C(CN1CCOCC1)[C@@H]1CCC(C)=CC1c1c(OC(C)=O)cc(CCCCC)cc1OC(C)=O (stereo partly drawn),Hypothermic effect,[18],1.2
same,MPE,[47],3%
same,Hypothermic effect,[37],0.9
same,Antagonism,[48],14%
same,ED50,[21],16 mg/kg
same,Hypothermic effect,[49],1.3
C#CCN(C)CC(=C)[C@@H]1CCC(C)=CC1c1c(OC(C)=O)cc(CCCCC)cc1OC(C)=O (stereo partly drawn),Hypothermic effect,[18],1
same,Hypothermic effect,[37],0.3
same,MPE,[38],0%
same,ED50,[21],13 mg/kg
same,Antagonism,[50],25%
same,Hypothermic effect,[49],1.5
same,Antagonism,[39],63%
